Source: article PMC9362842 (Bioconjugate chemistry, 2022)
Like-named read-outs stand apart in the source and are kept apart here. Marks after values point to notes of the source that are not given here. Blank lines part the entries; values can stand above or below the compound they belong to.

Experiments:
[1] = cited from earlier work
[2] = cited from earlier work; remark: listed apart in the source
[3] = format: physicochemical; conditions: pH 7.4, 25 °C, I = 0.1 M KCl; for pLa (−log [M]free): [M]total = 10^−6 M, [L]total = 10^−5 M
Procedure, shortened: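 Protonation constants of the free chelator are first determined by pH potentiometric titration (25 °C, 0.1 M KCl ionic strength), then La³⁺ stability constants (log KLaL) by the same method, all in triplicate. The fifth and sixth protonation constants are not determined over the pH ranges used. Conditional constants and pLa at pH 7.4 are calculated from the protonation and stability constants.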

[4] = Hydrolytic stability of the -NCS group in pH 9.1 NaHCO3 buffer; format: physicochemical
GPC3 = GPC3 (Homo sapiens, UniProt P51654); experiment: Bio-layer interferometry; format: binding; conditions: BLI, immobilized GPC3 antigen, global fit
HepG2 (GPC3+) xenografts = format: in vivo, athymic nude mice; conditions: 100 nCi

pLa (−log [M]free) [3]: 15.58
log K´La (conditional stability constant) [3]: 14.63
Compound: O=C(O)c1cccc(CN2CCOCCOCCN(Cc3cccc(C(=O)O)n3)CCOCCOCC2)n1 [H2macropa]
log KLaHL ([1]; 0.1 M KCl): 2.28(3) ^ c
log K1 (protonation constant) ([2]; 0.1 M KCl): 7.41(1)^c
log K2 (protonation constant) ([2]; 0.1 M KCl): 6.85(1)^c
log K3 (protonation constant) ([2]; 0.1 M KCl): 3.32(1)^c
log K4 (protonation constant) ([2]; 0.1 M KCl): 2.36(1)^c
log K5 (protonation constant) ([2]; 0.1 M KCl): 1.69(1)^c

t1/2 of -NCS hydrolysis to the amine ([4]; buffer, pH 9.1): 1.25 h
time to complete hydrolysis to the amine ([4]; pH 9.1 NaHCO3 buffer, room temperature): approximately 5 h
Compound: O=C(O)c1cccc(CN2CCOCCOCCN(Cc3cc(N=C=S)cc(C(=O)O)n3)CCOCCOCC2)n1 [H2macropa-NCS]

pLa (−log [M]free) [3]: 16.22
log K´La (conditional stability constant) [3]: 15.27
Compound: O=C(O)CN(CCN(CC(=O)O)CC(=O)O)CCN(CC(=O)O)CC(=O)O [H5DTPA, diethylenetriamine pentaacetic acid]
log KLaL (La^3+ stability constant) ([1]; 0.1 M): 19.48 ^ e
log K1 (protonation constant) ([2]; 0.1 M): 10.45^e
log K2 (protonation constant) ([2]; 0.1 M): 8.53^e
log K3 (protonation constant) ([2]; 0.1 M): 4.28^e
log K4 (protonation constant) ([2]; 0.1 M): 2.65^e
log K5 (protonation constant) ([2]; 0.1 M): 1.82^e

pLa (−log [M]free) [3]: 16.62
log K´La (conditional stability constant) [3]: 15.67
Compound: O=C(O)CN1CCN(CC(=O)O)CCN(CC(=O)O)CCN(CC(=O)O)CC1 [H4DOTA, tetraazacyclododecane-1,4,7,10-tetraacetic acid]
log KLaHL ([1]; 0.1 M KCl): 2.5(2) ^ d
log KLaL (La^3+ stability constant) ([1]; 0.1 M KCl): 21.7(1) ^ d
log K1 (protonation constant) ([2]; 0.1 M KCl): 11.14^d
log K2 (protonation constant) ([2]; 0.1 M KCl): 9.69^d
log K3 (protonation constant) ([2]; 0.1 M KCl): 4.84^d
log K4 (protonation constant) ([2]; 0.1 M KCl): 3.95^d

pLa (−log [M]free) [3]: 13.62
log K´La (conditional stability constant) [3]: 12.67
Compound: O=C(O)CN(CCN(CC(=O)O)CC(=O)O)CC(=O)O [H4EDTA, ethylenediamine tetraacetic acid]
log KLaHL ([1]; 0.1 M): 2.24 ^ e
log KLaL (La^3+ stability constant) ([1]; 0.1 M): 15.46 ^ e
log K1 (protonation constant) ([2]; 0.1 M): 10.17^e
log K2 (protonation constant) ([2]; 0.1 M): 6.11^e
log K3 (protonation constant) ([2]; 0.1 M): 2.68^e
log K4 (protonation constant) ([2]; 0.1 M): 2.00^e
log K5 (protonation constant) ([2]; 0.1 M): 1.5^e

Kd (GPC3): 0.042 nM
Compound: GC33: glypican-3 (GPC3)-targeting antibody codrituzumab

Kd (GPC3): 0.19 nM
Compound: GC33-BZM: H2BZmacropa-NCS conjugate of the antibody GC33

Compound: [^225Ac]Ac-GC33-BZM: ^225Ac-labeled GC33-BZM antibody radioconjugate
tumor uptake compared with ^225Ac[Ac]-GC33-M (HepG2 (GPC3+) xenografts; 48 and 96 h): effectively indistinguishable
tumor uptake (HepG2 (GPC3+) xenografts; 48 and 96 h post-injection): clear, specific tumor uptake
